In the library only some 4.1% were active in any assay of this set; here they are far more common.
KCNK9 block: blocks the human KCNK9 two-pore domain potassium channel; HEK293 KCNK9, FluxOR thallium flux fluorescence; hits give low values; B-score at 10 µM; actives 1.2% (n = 310,000); AID 488922;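 active means ratio B-score over 3 SD below the library mean, with starting fluorescence within 5 SD of its mean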;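 further: negative B-score means less thallium flux so channel inhibition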
KCC2 mod: KCC2 (human) Cl- transport modulation | KCC2 cells, thallium flux FluoZin-2 fluorescence | AID 1456 | actives 2.2% (n = 190,000) | B-score of Tl+ flux slope (higher = more flux/activation; lower = inhibition) at 10 µM;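 active means thallium flux slope and its plate-corrected score both differing from the plate sample mean at a set confidence after two filtering rounds, in either direction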;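 further: slope of fluorescence scaled to starting intensity during 10 to 20 s after thallium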
KCNQ1 act: potentiators or activators of human KCNQ1 potassium channel | actives 0.35% (n = 310,000) | B-score at 10 µM | CHO-K1 KCNQ1, thallium flux FluxOR fluorescence; hits give high values;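 active means fluorescence ratio B-score, a plate-corrected score, at least three library SD, with initial intensity B-score within 5 SD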
Target sequence (P51787 whole entry, looked up): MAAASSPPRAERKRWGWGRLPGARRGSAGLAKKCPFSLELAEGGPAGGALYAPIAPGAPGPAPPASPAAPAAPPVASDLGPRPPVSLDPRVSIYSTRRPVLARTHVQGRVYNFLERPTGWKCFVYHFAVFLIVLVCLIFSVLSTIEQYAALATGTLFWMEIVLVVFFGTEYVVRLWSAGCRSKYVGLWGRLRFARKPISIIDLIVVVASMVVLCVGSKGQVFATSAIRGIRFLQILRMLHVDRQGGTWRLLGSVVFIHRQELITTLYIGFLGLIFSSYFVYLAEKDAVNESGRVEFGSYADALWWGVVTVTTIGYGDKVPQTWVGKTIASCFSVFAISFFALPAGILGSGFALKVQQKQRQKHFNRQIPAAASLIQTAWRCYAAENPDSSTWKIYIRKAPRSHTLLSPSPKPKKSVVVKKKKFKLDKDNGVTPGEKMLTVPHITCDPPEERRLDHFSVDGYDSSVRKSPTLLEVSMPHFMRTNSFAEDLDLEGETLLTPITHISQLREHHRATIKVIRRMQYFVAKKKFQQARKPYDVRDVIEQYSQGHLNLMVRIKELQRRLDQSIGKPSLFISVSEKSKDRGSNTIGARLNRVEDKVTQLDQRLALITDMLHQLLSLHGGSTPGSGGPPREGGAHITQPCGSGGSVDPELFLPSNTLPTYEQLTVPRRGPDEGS
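assay system = CHO-K1 cells stably expressing KCNQ1 | medium = assay buffer, equal DMSO in all wells | timing = 37 °C overnight plating, 90-min dark dye load, 20-min compound pretreatment | measured by = kinetic FluxOR thallium fluorescence, 10-s 1-Hz baseline, 110-s post-stimulus read | measure = fluorescence change relative to baseline, converted to B score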
hERG protect: compounds protecting human hERG from proarrhythmic drug block; Q12809; CHO-hERG, FluxOR thallium flux, dofetilide IC70 present; activation (rescue from dofetilide block), less the hit threshold, % at 10 µM; actives 0.51% (n = 310,000); AID 1511;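 active means activation above the mean of controls blocked by dofetilide plus 5 SD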;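 further: thallium influx through hERG after potassium depolarization seen as dye fluorescence rise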
KCNK3 block: human KCNK3 channel inhibition, primary screen; O14649; CHO-KCNK3 thallium flux, FluxOR fluorescence; hits give low values; B-score at 10 µM; actives 0.84% (n = 340,000); AID 602410;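 active means B-score under library mean minus 4 SD, starting fluorescence ratio at most library mean plus 5 SD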;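 further: more negative B-score means stronger inhibition of thallium flux through KCNK3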
KCNQ1 block: inhibitors of human KCNQ1 potassium channel; CHO-K1 KCNQ1, FluxOR thallium flux fluorescence; hits give high values; B-score at 10 µM; actives 1.3% (n = 310,000); AID 2642;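 active means compounds whose thallium flux B-score, printed positive for inhibition, exceeds three library SD while starting fluorescence stays within three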;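 further: channel opened by potassium depolarization with thallium stimulus after 20 min compound exposure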
KCNK9 inh conf: human KCNK9 inhibitor confirmation; shares compounds with KCNK9 block; inhibition, % at 10 µM; actives 43% (n = 4,900); AID 492992; HEK293 KCNK9 cells, FluxOR thallium flux fluorescence;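 active means thallium signal inhibited by more than 5 SD of the compound-free buffer control wells, on both duplicate plates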;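 further: 0% = assay buffer control wells without compound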
Kir2-1 spec: tests whether KCNK9 modulators also affect mouse Kir2.1 | shares compounds with KCNK9 block | Kir2.1 cells, FluxOR thallium flux fluorescence | inhibition, % at 10 µM | actives 4% (n = 4,900) | AID 492993;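 active means thallium signal drop more than 5 SD beyond the mean of the no-compound control wells, seen in both duplicate plates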;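 further: signal is fluorescence rise after thallium addition divided by baseline fluorescence; plate controls were assay buffer only for no effect and full block by chlorpromazine control for full effect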
KCNK9 uninduced: non-induced cell nonspecific activity of KCNK9 modulators. shares compounds with KCNK9 block. non-induced KCNK9-HEK293, FluxOR thallium flux. inhibition, % at 10 µM. actives 40% (n = 4,900). AID 492997;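 active means thallium signal drop beyond 5 SD of the untreated control mean, on both duplicate plates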;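 further: plate controls were buffer only IC0 wells for no effect and SID17386958 at its maximal inhibitory level for full effect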
Starred values were filed as active, the others as inactive; i = inactive; nt = not tested or not shown.

SMILES | KCNK9 block | KCC2 mod | KCNQ1 act | hERG protect | KCNK3 block | KCNQ1 block | KCNK9 inh conf | Kir2-1 spec | KCNK9 uninduced
Cc1ccc(NC(=O)CN(C)CC(=O)N(CC(C)C)c2c(N)n(CC(C)C)c(=O)[nH]c2=O)c(C)c1 | nt | nt | nt | nt | i | nt | nt | nt | nt
Cc1nc(-c2ccccc2)sc1-c1n[nH]c(=S)n1C | i | 1.4 | i | -13 | i | i | nt | nt | nt
Cc1ccc2[nH]c(=O)c(-c3noc(CC(C)C)n3)cc2c1 | i | -1.6 | i | -5 | i | i | nt | nt | nt
CCOC(=O)COc1ccc(/C=C2/SC(=Nc3ccccc3)N(Cc3cccnc3)C2=O)cc1OC | i | -0.17 | i | -13 | i | i | i | i | i
CN(C)CCCNc1nc(-c2ccccc2)nc2ccccc12 | i | nt | i | -10 | i | i | nt | nt | nt
CCOc1ccc2cc(S(=O)(=O)n3ccnc3C)ccc2c1 | i | 0.78 | i | -3 | i | i | nt | nt | nt
CCCOc1ccc(C2=NNC(c3cccs3)=Nc3ccc(OC)cc32)cc1 | i | 0.77 | i | -19 | i | i | nt | nt | nt
Cc1ccc2c(c1)N(C(=O)CCC(=O)Nc1ccccc1Cl)CC(C)O2 (stereo not drawn) | i | nt | i | -11 | i | i | i | i | i
O=S(=O)(c1ccc(Br)s1)N1CCN(CCOc2ccccc2)CC1 | nt | nt | nt | nt | i | nt | nt | nt | nt
Cc1ccccc1NC(=S)NCc1ccc2[nH]c3c(c2c1)CCCC3 | i | -0.51 | i | -10 | i | i | i | i | i
CCN1CCN(S(=O)(=O)c2ccc(Cl)c(C(=O)Oc3ccc(CC(=O)OC)cc3)c2)CC1 | nt | nt | nt | nt | i | nt | nt | nt | nt
CCCN1C(=O)c2ccccc2NC1c1ccc(Cl)c(Cl)c1 (stereo not drawn) | i | nt | i | -5 | i | i | nt | nt | nt
CS(=O)(=O)N1CCc2cc(-c3csc(NC(=O)Cc4ccccc4)n3)ccc21 | i | -1.1 | i | -3 | i | i | nt | nt | nt
CCCN(C(=O)COC(=O)CSc1ccc([N+](=O)[O-])cc1)C1CCS(=O)(=O)C1 (stereo not drawn) | nt | nt | nt | nt | i | nt | nt | nt | nt
CCCN(CCC)C(=O)CC(c1ccccc1)c1cc(Br)ccc1O (stereo not drawn) | -13* | nt | i | -12 | i | i | 36%* | i | 40%*
Oc1ccc(C2=NN(c3ccccc3)C(c3ccc(F)cc3)C2)cc1 (stereo not drawn) | -12* | nt | i | -7 | i | i | 42%* | i | 36%*
CC(C)C(=O)N1CCN(c2nc(-c3ccccc3)c3c(c2C#N)CCCC3)CC1 | -8.6* | -0.1 | i | -16 | i | i | 40%* | i | i
CCC1=C(OC(=O)N(CC)CC)N2C(=O)OC(=NCCc3c[nH]c4ccccc34)[C@]2(Cc2ccccc2)[C@H]2C1=CC[C@H]1C(=O)N(C)C(=O)[C@H]12 | -9.5* | -1.4 | i | -11 | i | i | 41%* | i | 40%*
COC(=O)C1=C(C)C(c2ccc(OC)cc2OC)NC(=O)N1 (stereo not drawn) | i | -0.2 | i | -4 | i | i | nt | nt | nt
CN(C)C(C(=O)Nc1cc(Cl)cc(Cl)c1)c1ccccc1 (stereo not drawn) | -10* | -0.017 | i | -23 | i | i | 44%* | i | 30%*
CN1/C(=C/C=N/n2cnnc2)C(C)(C)c2ccccc21 | i | 1.1 | i | 0 | i | i | nt | nt | nt
CCSc1nc2ccccc2n1C(=O)c1ccc(S(=O)(=O)N2CCCCCC2)cc1 | i | -1.1 | i | -7 | i | i | i | i | i
Cc1c(Cc2ccccc2)sc(/N=C/c2ccc3ccccc3c2)c1C(N)=O | nt | -0.34 | nt | nt | i | nt | nt | nt | nt
CCCN(CC(=O)Nc1ccccc1C)C(=O)CSc1ccccc1C | nt | nt | nt | nt | i | nt | nt | nt | nt
CC(C)(C)C(=O)Nc1cc(NC(=O)C(C)(C)C)cc(C(=O)NNC(=O)c2ccncc2)c1 | i | nt | i | -7 | i | i | nt | nt | nt

Source: PubChem
